Broadly, the MIC is the lowest concentration found to suppress growth. High values mean weaker potency, low ones greater potency. The Papp is the rate of passage across a membrane or cell layer, normalised by area and donor concentration. One may read the pIC50 as the IC50 on a negative log10 scale, so that one unit is a factor of ten. By inhibition is commonly meant the change of the read-out against control, counted positive when it falls.

SMILES strings stand for the structures. pIC50: −log10 of the molar value. In brackets after ≈: the same amount, converted by molar mass. Square brackets hold non-standard residues; d marks the D form. Peptide text beside a SMILES is read from it. * marks the point of attachment. Phe(4-guanidino) = N=C(N)Nc1ccc(C[C@H](N)C(=O)O)cc1; Bip = N[C@@H](Cc1ccc(-c2ccccc2)cc1)C(=O)O; Dip = N[C@H](C(=O)O)C(c1ccccc1)c1ccccc1; NHBn = c1ccc(CN*)cc1

The results in this text go back to ChEMBL document CHEMBL1764999, “In vitro characterization of human peptide transporter hPEPT1 interactions and passive permeation studies of short cationic antimicrobial peptides” (J Med Chem, 2011).

Series [1] has as its system Staphylococcus aureus. Nature of the series: Antibacterial activity against methicillin-resistant Staphylococcus aureus by micro dilution method. The class given is functional.
Series [2] has as its system Staphylococcus aureus. Nature of the series: Antibacterial activity against Staphylococcus aureus by micro dilution method. The class given is functional.
Series [3] deals with Escherichia coli. Nature of the series: Antibacterial activity against Escherichia coli by micro dilution method. The class given is functional.
Series [4] can be described thus: Apparent permeability of the compound by PAMPA. The class given is ADME. On the technique in general: The PAMPA barrier holds no transporters, so it reflects passive diffusion.
Series [5] concerns the target T1, Solute carrier family 15 member 1 (Homo sapiens, UniProt P46059).
T1 sequence (P46059 whole entry): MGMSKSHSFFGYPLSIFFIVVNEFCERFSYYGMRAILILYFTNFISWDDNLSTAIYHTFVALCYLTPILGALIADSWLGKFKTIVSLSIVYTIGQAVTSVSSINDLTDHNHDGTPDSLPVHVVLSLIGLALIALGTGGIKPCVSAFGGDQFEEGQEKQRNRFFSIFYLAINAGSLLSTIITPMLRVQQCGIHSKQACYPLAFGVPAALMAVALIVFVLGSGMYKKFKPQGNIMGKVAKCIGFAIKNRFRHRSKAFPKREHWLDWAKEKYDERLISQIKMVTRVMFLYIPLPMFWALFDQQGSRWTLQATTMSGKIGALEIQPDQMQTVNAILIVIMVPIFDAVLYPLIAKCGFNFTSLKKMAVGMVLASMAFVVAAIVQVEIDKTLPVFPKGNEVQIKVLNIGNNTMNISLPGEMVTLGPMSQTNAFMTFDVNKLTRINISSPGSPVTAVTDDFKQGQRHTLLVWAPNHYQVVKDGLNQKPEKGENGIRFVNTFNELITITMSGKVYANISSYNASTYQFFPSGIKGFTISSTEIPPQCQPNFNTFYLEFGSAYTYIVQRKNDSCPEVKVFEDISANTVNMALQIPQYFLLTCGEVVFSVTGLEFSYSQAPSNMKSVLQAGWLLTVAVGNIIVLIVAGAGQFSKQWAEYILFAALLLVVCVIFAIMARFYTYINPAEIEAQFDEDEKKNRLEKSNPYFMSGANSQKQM
In words: Inhibition of human PEPT1 expressed in Xenopus laevis oocytes assessed as inhibition of glycylsarcosine-induced transport-associated current at -60 mV membrane potential by two-electrode voltage clamp method. The class given is cell-based, Oocyte. The gist of the method: (§1)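 The hPEPT1 cRNA-injected oocytes were clamped at -60 mV in Barth's solution with HEPES replaced by MES (pH 6.5), at room temperature. Currents from 1 mM Gly-Sar were recorded with and without test peptide (0.25-1.0 mM) at steady state. Flux used a 3.80 mm² surface. Inhibition is residual current as % of the Gly-Sar current. IC50 was fitted from mean inhibitions by Michaelis-Menten.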

Series [6] addresses T2, Solute carrier family 15 member 1 (Homo sapiens) (UniProt P46059).
T2 sequence (whole entry): T1 sequence (P46059 whole entry)
In words: Inhibition of human PEPT1 expressed in Xenopus laevis oocytes assessed as Inhibition of glycylsarcosine-induced transport-associated current at 0.25 to 1 mM at -60 mV membrane potential by two-electrode voltage clamp method. The class given is cell-based. As to conditions: Oocyte. The gist of the method: as §1
For orientation: Two-electrode voltage clamp holds a large cell at a set potential and records current.

In series [7] the target is T2, Solute carrier family 15 member 1 (Homo sapiens). In words: Inhibition of human PEPT1 expressed in Xenopus laevis oocytes assessed as effect on glycylsarcosine-induced transport-associated flux rate current at 0.25 to 1 mM at -60 mV membrane potential by two-electrode voltage clamp method. The class given is cell-based. The note with it: Oocyte. The method in brief:
as §1

Series [8] has the same target. Nature of the series: Activity of human PEPT1 expressed in Xenopus laevis oocytes assessed as induction of transport-associated flux rate current at 1 mM at -60 mV membrane potential by two-electrode voltage clamp method. The note with it: Oocyte. The class given is cell-based. The method in brief:
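Oocytes were collagenase-treated (2.5 mg/mL, 70 min) and injected with ~25 ng hPEPT1 cRNA, then held 3-5 days at 17 °C. Superfused at room temperature with MES-buffered Barth's, pH 6.5, clamped at -60 mV. Current is the difference with vs without test peptide, taken 20-30 s after application. Flux in pmol/(s cm²) assumes a 3.80 mm² oocyte surface. Mean of three oocytes.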

Consider `CC(C)(C)c1cc(C(C)(C)C)c2[nH]c(C(C)(C)C)c(C[C@H](N)C(=O)N[C@@H](CCCNC(=N)N)C(=O)NCCc3ccccc3)c2c1`, for which the MIC in series [1] came out at 2.5 mg/L (≈ 3.96 µM); in series [2] it was 2.5 mg/L (≈ 3.96 µM); in series [3], 10 mg/L (≈ 15.8 µM). In series [4] (read-out: Papp), the Papp amounted to 52.7 nm/s.
Take `NC(=O)[C@H](CCCN=C(N)N)NC(=O)[C@H](Cc1c[nH]c2ccccc12)NC(=O)[C@@H](N)CCCN=C(N)N` (H-Arg-Trp-Arg-NH2): the pIC50 in series [5] was 2.57. Also, the inhibition in series [6] stood at 15.1%. For the same molecule, the MIC in series [2] and in series [3] was above 200 mg/L in each case. The Activity in series [7] is 61.8 pmol/(s.cm2). The Papp in series [4] (read-out: Papp) worked out at 23.7 nm/s.
On to `COC(=O)[C@H](CCCN=C(N)N)NC(=O)[C@@H](N)Cc1ccc(-c2ccccc2)cc1` (H-[Bip]-Arg-OMe), for which, in series [6], the inhibition was determined as 10.4%. Besides, the MIC is 150 mg/L (≈ 365 µM) in series [2] and above 200 mg/L in series [3]. In addition, the Activity in series [7] is 57.2 pmol/(s.cm2). Moreover, the Papp in series [4] (read-out: Papp) turned out to be 10.6 nm/s.
For `N=C(N)Nc1ccc(C[C@H](NC(=O)[C@H](Cc2ccc(-c3ccccc3)cc2)NC(=O)[C@@H](N)Cc2ccc(NC(=N)N)cc2)C(=O)NCc2ccccc2)cc1` (H-[Phe(4-guanidino)]-[Bip]-[Phe(4-guanidino)]-NHBn), the MIC in series [1] is 5 mg/L (≈ 6.77 µM); in series [2], below 2.5 mg/L; in series [3] it was 75 mg/L (≈ 102 µM). Besides, the Papp in series [4] (read-out: Papp) is 9 nm/s.
`N=C(N)NCCC[C@H](NC(=O)[C@@H](N)CCCNC(=N)N)C(=O)N[C@@H](Cc1c[nH]c2ccccc12)C(=O)NCc1ccccc1` (H-Arg-Arg-Trp-NHBn): the MIC was 25 mg/L (≈ 41.3 µM) in series [1], 75 mg/L (≈ 124 µM) in series [2] and above 150 mg/L in series [3]. In series [4] (read-out: Papp), the Papp came to 9.6 nm/s.
On to `N=C(N)NCCC[C@H](NC(=O)[C@H](Cc1ccc(-c2ccccc2)cc1)NC(=O)[C@@H](N)CCCNC(=N)N)C(N)=O` (H-Arg-[Bip]-Arg-NH2), for which the MIC in series [1] was found to be 50 mg/L (≈ 90.5 µM); in series [2], 200 mg/L (≈ 362 µM). The inhibition in series [6] is -3.3%. Besides, in series [7], the Activity is 56.7 pmol/(s.cm2). In addition, in series [4] (read-out: Papp), the Papp amounted to 0.1 nm/s.
As to `NCCCC[C@H](NC(=O)[C@H](Cc1ccc(-c2ccccc2)cc1)NC(=O)[C@@H](N)CCCCN)C(N)=O` (H-Lys-[Bip]-Lys-NH2), the MIC in series [2] is above 200 mg/L. Also, in series [4] (read-out: Papp), the Papp is 0.6 nm/s.
With `N=C(N)NCCC[C@H](NC(=O)[C@H](Cc1ccc(-c2ccccc2)cc1)NC(=O)[C@@H](N)CCCNC(=N)N)C(=O)NCc1ccccc1` (H-Arg-[Bip]-Arg-NHBn), the MIC in series [1] was 5 mg/L (≈ 7.78 µM); in series [2] it was 5 mg/L (≈ 7.78 µM); in series [3], 100 mg/L (≈ 156 µM). Further, in series [4] (read-out: Papp), the Papp was 0.1 nm/s.
As to `N=C(N)NCCC[C@H](N)C(=O)N[C@@H](Cc1c[nH]c2ccccc12)C(=O)N[C@@H](Cc1ccc(NC(=N)N)cc1)C(=O)NCc1ccccc1` (H-Arg-Trp-[Phe(4-guanidino)]-NHBn), the MIC in series [1] was 10 mg/L (≈ 15.3 µM); in series [2] it was 50 mg/L (≈ 76.5 µM); in series [3], above 150 mg/L. In addition, in series [4] (read-out: Papp), the Papp stood at 4.7 nm/s.
In the case of `CC(C)(C)NCC(O)c1cc(O)cc(O)c1` (stereo not given) [TERBUTALINE], the Papp in series [4] (read-out: Papp) was determined as 4 nm/s.
With `N=C(N)NCCC[C@H](NC(=O)[C@H](Cc1ccccc1)NC(=O)[C@@H](N)CCCNC(=N)N)C(=O)NCc1ccccc1` (H-Arg-Phe-Arg-NHBn), the MIC was 75 mg/L (≈ 132 µM) in series [1], 150 mg/L (≈ 265 µM) in series [2] and above 150 mg/L in series [3]. Moreover, the Papp in series [4] (read-out: Papp) turned out to be 23.1 nm/s.
On the same counts, the results for `N=C(N)NCCC[C@H](NC(=O)[C@@H](NC(=O)[C@@H](N)CCCNC(=N)N)C(c1ccccc1)c1ccccc1)C(N)=O` (H-Arg-[Dip]-Arg-NH2) are above 150 mg/L, 100 mg/L (≈ 181 µM), above 150 mg/L and 8.3 nm/s.
Take `NC(N)=NCCC[C@H](NC(=O)[C@@H](N)Cc1c[nH]c2ccccc12)C(=O)NCc1ccccc1` (H-Trp-Arg-NHBn): the Activity in series [8] came out at 1.2%.
As for `N=C(N)NCCC[C@H](NC(=O)[C@@H](N)Cc1ccc(-c2ccccc2)cc1)C(=O)O` (H-[Bip]-Arg-OH), in series [8], the Activity amounted to 10.7%.
In the case of `CC(C)(C)c1cc(C(C)(C)C)c2[nH]c(C(C)(C)C)c(C[C@H](NC(=O)[C@@H](N)CCCNC(=N)N)C(=O)N[C@@H](CCCNC(=N)N)C(=O)NCc3ccccc3)c2c1`, the MIC in series [1] stood at 2.5 mg/L (≈ 3.23 µM); in series [2] it was 2.5 mg/L (≈ 3.23 µM); in series [3] it was 7.5 mg/L (≈ 9.69 µM).
For the molecule `N=C(N)NCCC[C@H](NC(=O)[C@H](Cc1c[nH]c2ccccc12)NC(=O)[C@@H](N)CCCNC(=N)N)C(=O)NCc1ccccc1` (H-Arg-Trp-Arg-NHBn), the MIC in series [1] is 25 mg/L (≈ 41.3 µM); in series [2], 75 mg/L (≈ 124 µM); in series [3] it was above 150 mg/L. In series [6], the inhibition came out at 87.6%. Besides, the Activity in series [7] is 3.8 pmol/(s.cm2). In addition, the Papp in series [4] (read-out: Papp) came out at 7.7 nm/s.
As to `N=C(N)NCCC[C@H](NC(=O)[C@@H](NC(=O)[C@@H](N)CCCNC(=N)N)C(c1ccccc1)c1ccccc1)C(=O)NCc1ccccc1` (H-Arg-[Dip]-Arg-NHBn), the MIC in series [1] was 10 mg/L (≈ 15.6 µM); in series [2], 25 mg/L (≈ 38.9 µM); in series [3], above 150 mg/L. Moreover, in series [4] (read-out: Papp), the Papp worked out at 4.2 nm/s.
`N=C(N)NCCC[C@H](NC(=O)[C@@H](N)Cc1c[nH]c2ccccc12)C(=O)O` (H-Trp-Arg-OH): the Activity in series [8] was found to be 43.5%.
As to `COCCc1ccc(OCC(O)CNC(C)C)cc1` (stereo not given) [METOPROLOL], the Papp in series [4] (read-out: Papp) amounted to 32.3 nm/s.
For the molecule `CC(C)(C)c1cc(C(C)(C)C)c2[nH]c(C(C)(C)C)c(C[C@H](N)C(=O)N[C@@H](CCCNC(=N)N)C(N)=O)c2c1`, the MIC in series [1] is 15 mg/L (≈ 28.4 µM); in series [2], 15 mg/L (≈ 28.4 µM); in series [3], above 150 mg/L. Also, the pIC50 in series [5] was 3.22. Moreover, the inhibition in series [6] came out at 20.3%. Further, the Activity in series [7] is 34.8 pmol/(s.cm2). The Papp in series [4] (read-out: Papp) came out at 4.3 nm/s.
Consider `NS(=O)(=O)c1cc2c(cc1Cl)N=CNS2(=O)=O` [CHLOROTHIAZIDE], for which, in series [4], the Papp was 0.3 nm/s.
Turning to `NCCCC[C@H](NC(=O)[C@H](Cc1ccc(-c2ccccc2)cc1)NC(=O)[C@@H](N)CCCCN)C(=O)NCc1ccccc1` (H-Lys-[Bip]-Lys-NHBn), the MIC in series [1] was 25 mg/L (≈ 42.6 µM); in series [2], 15 mg/L (≈ 25.6 µM); in series [3], above 150 mg/L. Moreover, the Papp in series [4] (read-out: Papp) was found to be 2.6 nm/s.
On the same counts, the results for `N=C(N)NCCC[C@H](N)C(=O)N[C@@H](Cc1ccc(NC(=N)N)cc1)C(=O)N[C@@H](Cc1c[nH]c2ccccc12)C(=O)NCc1ccccc1` (H-Arg-[Phe(4-guanidino)]-Trp-NHBn) are 15 mg/L (≈ 22.9 µM), 50 mg/L (≈ 76.5 µM), above 150 mg/L and 3.8 nm/s.
